# From ChEMBL document CHEMBL3352573 (Bioorg Med Chem, 2014)
# How the values were obtained:
# [1] = Retention time of the compound by reverse-phase HPLC method; type: physicochemical
# Summary of the method: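 Analytical reverse-phase HPLC on a C18 column (Jupiter 5U C18 300A), 10–40% acetonitrile with 0.1% TFA linear over 30 min at 1 mL/min, UV detection at 220 and 280 nm.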
# Melanocortin receptor 4 = Melanocortin receptor 4 (Homo sapiens, UniProt P32245); test: Displacement of Eu-DTPA-NDP-a-MSH chelate from human melanocortin-4 receptor expressed in HEK293 cells after 1 hr by competitive DELFIA assay; type: cell-based
# Melanocortin receptor 4, sequence (P32245 whole entry): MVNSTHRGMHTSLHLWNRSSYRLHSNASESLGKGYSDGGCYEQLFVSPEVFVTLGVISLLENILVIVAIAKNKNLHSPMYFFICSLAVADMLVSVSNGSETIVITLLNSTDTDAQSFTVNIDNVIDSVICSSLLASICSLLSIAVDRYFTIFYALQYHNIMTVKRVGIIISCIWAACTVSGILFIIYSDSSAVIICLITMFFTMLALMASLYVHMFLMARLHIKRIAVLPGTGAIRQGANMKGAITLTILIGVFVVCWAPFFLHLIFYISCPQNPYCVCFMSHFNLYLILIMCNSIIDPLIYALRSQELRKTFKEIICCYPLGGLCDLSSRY
# Summary of the method: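 HEK293 cells stably carrying hMC4R (pcDNA3.1) were grown in DMEM plus 10% FBS, seeded at 12,000 cells/well and cultured 3 days. Whole cells were competed with unlabeled ligand against 10 nM (final) Eu-DTPA-NDP-α-MSH in binding medium (DMEM, 1 mM 1,10-phenanthroline, bacitracin, leupeptin, 0.3% BSA) for 1 h at 37 °C, in quadruplicate. EC50 and Hill slope came from variable-slope sigmoidal fits.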
Retention_time [1],EC50 (Melanocortin receptor 4),Compound
13.1 min,–,CCCC[C@H](NC(C)=O)C(=O)N[C@H]1CC(=O)NCCCC[C@@H](C(=O)N2CCC[C@H]2C(=O)NCC(=O)N2CCC[C@H]2C(=O)NCC(=O)N2CCC[C@H]2C(=O)NCC(=O)N2CCC[C@H]2C(=O)NCC(=O)N2CCC[C@H]2C(=O)NCC(=O)N2CCC[C@H]2C(=O)NCC(=O)N2CCC[C@H]2C(=O)NCC(=O)N2CCC[C@H]2C(=O)NCC(=O)N2CCC[C@H]2C(=O)NCC(=O)N2CCC[C@H]2C(=O)NCC(=O)N2CCC[C@H]2C(=O)NCC(=O)N2CCC[C@H]2C(=O)NCC(=O)N[C@@H](CCCC)C(=O)N[C@H]2CC(=O)NCCCC[C@@H](C(N)=O)NC(=O)[C@H](Cc3c[nH]c4ccccc34)NC(=O)[C@H](CCCNC(=N)N)NC(=O)[C@@H](Cc3ccc4ccccc4c3)NC(=O)[C@H](Cc3cnc[nH]3)NC2=O)NC(=O)[C@H](Cc2c[nH]c3ccccc23)NC(=O)[C@H](CCCNC(=N)N)NC(=O)[C@@H](Cc2ccc3ccccc3c2)NC(=O)[C@H](Cc2cnc[nH]2)NC1=O
11.9 min,–,CCCC[C@H](NC(=O)CNC(=O)[C@@H]1CCCN1C(=O)CNC(=O)[C@@H]1CCCN1C(=O)CNC(=O)[C@@H]1CCCN1C(=O)CNC(=O)[C@@H]1CCCN1C(=O)CNC(=O)[C@@H]1CCCN1C(=O)CNC(=O)[C@@H]1CCCN1C(C)=O)C(=O)N[C@H]1CC(=O)NCCCC[C@@H](C(N)=O)NC(=O)[C@H](Cc2c[nH]c3ccccc23)NC(=O)[C@H](CCCNC(=N)N)NC(=O)[C@@H](Cc2ccc3ccccc3c2)NC(=O)[C@H](Cc2cnc[nH]2)NC1=O
11.9 min,–,CCCC[C@H](NC(=O)CNC(=O)[C@@H]1CCCN1C(=O)CNC(=O)[C@@H]1CCCN1C(=O)CNC(=O)[C@@H]1CCCN1C(=O)CNC(=O)[C@@H]1CCCN1C(=O)CNC(=O)[C@@H]1CCCN1C(=O)CNC(=O)[C@@H]1CCCN1C(=O)CNC(=O)[C@@H]1CCCN1C(=O)CNC(=O)[C@@H]1CCCN1C(=O)CNC(=O)[C@@H]1CCCN1C(C)=O)C(=O)N[C@H]1CC(=O)NCCCC[C@@H](C(N)=O)NC(=O)[C@H](Cc2c[nH]c3ccccc23)NC(=O)[C@H](CCCNC(=N)N)NC(=O)[C@@H](Cc2ccc3ccccc3c2)NC(=O)[C@H](Cc2cnc[nH]2)NC1=O
12.3 min,–,CCCC[C@H](NC(=O)COCC(=O)NCCCOCCOCCOCCCNC(=O)CNC(=O)[C@@H]1CCCN1C(=O)CNC(=O)[C@@H]1CCCN1C(=O)CNC(=O)[C@@H]1CCCN1C(=O)COCC(=O)NCCCOCCOCCOCCCNC(C)=O)C(=O)N[C@H]1CC(=O)NCCCC[C@@H](C(N)=O)NC(=O)[C@H](Cc2c[nH]c3ccccc23)NC(=O)[C@H](CCCNC(=N)N)NC(=O)[C@@H](Cc2ccc3ccccc3c2)NC(=O)[C@H](Cc2cnc[nH]2)NC1=O
13.2 min,–,CCCC[C@H](NC(C)=O)C(=O)N[C@H]1CC(=O)NCCCC[C@@H](C(=O)N2CCC[C@H]2C(=O)NCC(=O)N2CCC[C@H]2C(=O)NCC(=O)N2CCC[C@H]2C(=O)NCC(=O)N2CCC[C@H]2C(=O)NCC(=O)N2CCC[C@H]2C(=O)NCC(=O)N2CCC[C@H]2C(=O)NCC(=O)N2CCC[C@H]2C(=O)NCC(=O)N2CCC[C@H]2C(=O)NCC(=O)N2CCC[C@H]2C(=O)NCC(=O)N[C@@H](CCCC)C(=O)N[C@H]2CC(=O)NCCCC[C@@H](C(N)=O)NC(=O)[C@H](Cc3c[nH]c4ccccc34)NC(=O)[C@H](CCCNC(=N)N)NC(=O)[C@@H](Cc3ccc4ccccc4c3)NC(=O)[C@H](Cc3cnc[nH]3)NC2=O)NC(=O)[C@H](Cc2c[nH]c3ccccc23)NC(=O)[C@H](CCCNC(=N)N)NC(=O)[C@@H](Cc2ccc3ccccc3c2)NC(=O)[C@H](Cc2cnc[nH]2)NC1=O
12 min,4.1 nM,CCCC[C@H](NC(=O)CNC(=O)[C@@H]1CCCN1C(=O)CNC(=O)[C@@H]1CCCN1C(=O)CNC(=O)[C@@H]1CCCN1C(=O)CNC(=O)[C@@H]1CCCN1C(=O)CNC(=O)[C@@H]1CCCN1C(=O)CNC(=O)[C@@H]1CCCN1C(=O)[C@H](Cc1c[nH]c2ccccc12)NC(=O)[C@H](CCCNC(=N)N)NC(=O)[C@@H](Cc1ccccc1)NC(=O)[C@H](Cc1cnc[nH]1)NC(=O)[C@H](CCC(=O)O)NC(=O)[C@H](CCCC)NC(=O)[C@H](CO)NC(C)=O)C(=O)N[C@H]1CC(=O)NCCCC[C@@H](C(N)=O)NC(=O)[C@H](Cc2c[nH]c3ccccc23)NC(=O)[C@H](CCCNC(=N)N)NC(=O)[C@@H](Cc2ccc3ccccc3c2)NC(=O)[C@H](Cc2cnc[nH]2)NC1=O
11.9 min,–,CCCC[C@H](NC(=O)CNC(=O)[C@@H]1CCCN1C(=O)CNC(=O)[C@@H]1CCCN1C(=O)CNC(=O)[C@@H]1CCCN1C(=O)CNC(=O)[C@@H]1CCCN1C(=O)CNC(=O)[C@@H]1CCCN1C(=O)CNC(=O)[C@@H]1CCCN1C(=O)CNC(=O)[C@@H]1CCCN1C(=O)CNC(=O)[C@@H]1CCCN1C(=O)CNC(=O)[C@@H]1CCCN1C(=O)CNC(=O)[C@@H]1CCCN1C(=O)CNC(=O)[C@@H]1CCCN1C(=O)CNC(=O)[C@@H]1CCCN1C(C)=O)C(=O)N[C@H]1CC(=O)NCCCC[C@@H](C(N)=O)NC(=O)[C@H](Cc2c[nH]c3ccccc23)NC(=O)[C@H](CCCNC(=N)N)NC(=O)[C@@H](Cc2ccc3ccccc3c2)NC(=O)[C@H](Cc2cnc[nH]2)NC1=O
12 min,2 nM,CCCC[C@H](NC(=O)CNC(=O)[C@@H]1CCCN1C(=O)CNC(=O)[C@@H]1CCCN1C(=O)CNC(=O)[C@@H]1CCCN1C(=O)CNC(=O)[C@@H]1CCCN1C(=O)CNC(=O)[C@@H]1CCCN1C(=O)CNC(=O)[C@@H]1CCCN1C(=O)CNC(=O)[C@@H]1CCCN1C(=O)CNC(=O)[C@@H]1CCCN1C(=O)CNC(=O)[C@@H]1CCCN1C(=O)[C@H](Cc1c[nH]c2ccccc12)NC(=O)[C@H](CCCNC(=N)N)NC(=O)[C@@H](Cc1ccccc1)NC(=O)[C@H](Cc1cnc[nH]1)NC(=O)[C@H](CCC(=O)O)NC(=O)[C@H](CCCC)NC(=O)[C@H](CO)NC(C)=O)C(=O)N[C@H]1CC(=O)NCCCC[C@@H](C(N)=O)NC(=O)[C@H](Cc2c[nH]c3ccccc23)NC(=O)[C@H](CCCNC(=N)N)NC(=O)[C@@H](Cc2ccc3ccccc3c2)NC(=O)[C@H](Cc2cnc[nH]2)NC1=O

# The next lines start with the compound.
Compound,Retention_time [1],EC50 (Melanocortin receptor 4)
CCCC[C@H](NC(C)=O)C(=O)N[C@H]1CC(=O)NCCCC[C@@H](C(=O)NCCCOCCOCCOCCCNC(=O)COCC(=O)N2CCC[C@H]2C(=O)NCC(=O)N2CCC[C@H]2C(=O)NCC(=O)N2CCC[C@H]2C(=O)NCC(=O)NCCCOCCOCCOCCCNC(=O)COCC(=O)N[C@@H](CCCC)C(=O)N[C@H]2CC(=O)NCCCC[C@@H](C(N)=O)NC(=O)[C@H](Cc3c[nH]c4ccccc34)NC(=O)[C@H](CCCNC(=N)N)NC(=O)[C@@H](Cc3ccc4ccccc4c3)NC(=O)[C@H](Cc3cnc[nH]3)NC2=O)NC(=O)[C@H](Cc2c[nH]c3ccccc23)NC(=O)[C@H](CCCNC(=N)N)NC(=O)[C@@H](Cc2ccc3ccccc3c2)NC(=O)[C@H](Cc2cnc[nH]2)NC1=O,13.6 min,–
CCCC[C@H](NC(C)=O)C(=O)N[C@H]1CC(=O)NCCCC[C@@H](C(=O)NCCCOCCOCCOCCCNC(=O)COCC(=O)N[C@@H](CCCC)C(=O)N[C@H]2CC(=O)NCCCC[C@@H](C(N)=O)NC(=O)[C@H](Cc3c[nH]c4ccccc34)NC(=O)[C@H](CCCNC(=N)N)NC(=O)[C@@H](Cc3ccc4ccccc4c3)NC(=O)[C@H](Cc3cnc[nH]3)NC2=O)NC(=O)[C@H](Cc2c[nH]c3ccccc23)NC(=O)[C@H](CCCNC(=N)N)NC(=O)[C@@H](Cc2ccc3ccccc3c2)NC(=O)[C@H](Cc2cnc[nH]2)NC1=O,14 min,–
CCCC[C@H](NC(=O)COCC(=O)NCCCOCCOCCOCCCNC(C)=O)C(=O)N[C@H]1CC(=O)NCCCC[C@@H](C(N)=O)NC(=O)[C@H](Cc2c[nH]c3ccccc23)NC(=O)[C@H](CCCNC(=N)N)NC(=O)[C@@H](Cc2ccc3ccccc3c2)NC(=O)[C@H](Cc2cnc[nH]2)NC1=O,12.5 min,–
CCCC[C@H](NC(C)=O)C(=O)N[C@H]1CC(=O)NCCCC[C@@H](C(=O)NCCCOCCOCCOCCCNC(=O)COCC(=O)NCCCOCCOCCOCCCNC(=O)COCC(=O)N[C@@H](CCCC)C(=O)N[C@H]2CC(=O)NCCCC[C@@H](C(N)=O)NC(=O)[C@H](Cc3c[nH]c4ccccc34)NC(=O)[C@H](CCCNC(=N)N)NC(=O)[C@@H](Cc3ccc4ccccc4c3)NC(=O)[C@H](Cc3cnc[nH]3)NC2=O)NC(=O)[C@H](Cc2c[nH]c3ccccc23)NC(=O)[C@H](CCCNC(=N)N)NC(=O)[C@@H](Cc2ccc3ccccc3c2)NC(=O)[C@H](Cc2cnc[nH]2)NC1=O,13.9 min,–
CCCC[C@H](NC(=O)COCC(=O)NCCCOCCOCCOCCCNC(=O)COCC(=O)NCCCOCCOCCOCCCNC(C)=O)C(=O)N[C@H]1CC(=O)NCCCC[C@@H](C(N)=O)NC(=O)[C@H](Cc2c[nH]c3ccccc23)NC(=O)[C@H](CCCNC(=N)N)NC(=O)[C@@H](Cc2ccc3ccccc3c2)NC(=O)[C@H](Cc2cnc[nH]2)NC1=O,12.5 min,–
